Data: ChEMBL document CHEMBL3046181 (Molecules, 2013)

How the values were obtained:
Lolium multiflorum [1] = assay: Post-emergent herbicidal activity against Lolium multiflorum (Italian ryegrass) assessed as dry biomass at 60 uM after 14 days relative to control; type: functional
How it was run: (§1)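 Plants were grown 18 days in a greenhouse, then sprayed with compound dissolved in MeOH with Tween 20 and maize oil. Controls were sprayed with distilled water containing the same MeOH, Tween 20 and maize oil. Dry biomass of all leaves was weighed 14 days after spraying, and differences from control were judged by Student's t-test (p < 0.05).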

Lolium multiflorum [2] = assay: Post-emergent herbicidal activity against Lolium multiflorum (Italian ryegrass) assessed as dry biomass at 20 uM after 14 days relative to control; type: functional; how it was run: as §1
Triticum aestivum [3] = assay: Post-emergent herbicidal activity against Triticum vulgare var. Salamanca (wheat) assessed as dry biomass at 40 uM after 14 days relative to control; type: functional; how it was run: as §1
Triticum aestivum [4] = assay: Post-emergent herbicidal activity against Triticum vulgare var. Salamanca (wheat) assessed as dry biomass at 60 uM after 14 days relative to control; type: functional; how it was run: as §1
Physalis ixocarpa [5] = assay: Post-emergent herbicidal activity against Physalis ixocarpa assessed as dry biomass at 40 uM after 14 days relative to control; type: functional; how it was run: as §1
Lolium multiflorum [6] = assay: Post-emergent herbicidal activity against Lolium multiflorum (Italian ryegrass) assessed as dry biomass at 40 uM after 14 days relative to control; type: functional; how it was run: as §1
Physalis ixocarpa [7] = assay: Post-emergent herbicidal activity against Physalis ixocarpa assessed as dry biomass at 60 uM after 14 days relative to control; type: functional; how it was run: as §1
Triticum aestivum [8] = assay: Post-emergent herbicidal activity against Triticum vulgare var. Salamanca (wheat) assessed as dry biomass at 20 uM after 14 days relative to control; type: functional; how it was run: as §1
Trifolium alexandrinum [9] = assay: Post-emergent herbicidal activity against Trifolium alexandrinum assessed as dry biomass at 60 uM after 14 days relative to control; type: functional; how it was run: as §1
Trifolium alexandrinum [10] = assay: Post-emergent herbicidal activity against Trifolium alexandrinum assessed as dry biomass at 20 uM after 14 days relative to control; type: functional; how it was run: as §1
Physalis ixocarpa [11] = assay: Post-emergent herbicidal activity against Physalis ixocarpa assessed as dry biomass at 20 uM after 14 days relative to control; type: functional; how it was run: as §1
Trifolium alexandrinum [12] = assay: Post-emergent herbicidal activity against Trifolium alexandrinum assessed as dry biomass at 40 uM after 14 days relative to control; type: functional; how it was run: as §1
[13] = Inhibition of mitochondrial complex 1 in Homo sapiens (human) T47D cells by Clark's electrode method; type: cell-based
Lolium multiflorum [14] = assay: Herbicidal activity against Lolium multiflorum (Italian ryegrass) assessed as inhibition of root elongation after 5 days; settings: 120 h
Lolium multiflorum [15] = assay: Herbicidal activity against Lolium multiflorum (Italian ryegrass) assessed as inhibition of shoot elongation after 5 days; settings: 120 h
Physalis ixocarpa [16] = assay: Herbicidal activity against Physalis ixocarpa assessed as inhibition of seed respiration at 10 to 50 uM by Clark's electrode method; type: functional, organism-based; settings: TDE = time-dependent effect
How it was run: (§2)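 Seeds imbibed in 10 mL water on filter paper in Petri dishes, with compound at 10–50 μM (dissolved in MeOH, final MeOH under 1%); controls received the same water and MeOH. O2 uptake was measured polarographically after 5, 24, 48 and 72 h of imbibition, and consumption rate was calculated. IC50 at 72 h was derived by probit/linear regression. Replicate experiments, means ± S.E.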

Triticum aestivum [17] = assay: Herbicidal activity against Triticum vulgare var. Salamanca (wheat) assessed as inhibition of seed respiration after 5 to 72 hr by Clark's electrode method; type: functional, organism-based; how it was run: as §2
Trifolium alexandrinum [18] = assay: Herbicidal activity against Trifolium alexandrinum assessed as inhibition of seed respiration after 5 to 72 hr by Clark's electrode method; type: functional, organism-based; how it was run: as §2
Triticum aestivum [19] = assay: Herbicidal activity against Triticum vulgare var. Salamanca (wheat) assessed as inhibition of seed germination after 4 days; settings: 96 h
Trifolium alexandrinum [20] = assay: Herbicidal activity against Trifolium alexandrinum assessed as inhibition of seed respiration at 10 to 50 uM by Clark's electrode method; type: functional, organism-based; settings: TDE = time-dependent effect; how it was run: as §2
Physalis ixocarpa [21] = assay: Herbicidal activity against Physalis ixocarpa assessed as inhibition of root elongation after 5 days; settings: 120 h
Trifolium alexandrinum [22] = assay: Herbicidal activity against Trifolium alexandrinum assessed as inhibition of root elongation after 5 days; settings: 120 h
Lolium multiflorum [23] = assay: Herbicidal activity against Lolium multiflorum (Italian ryegrass) assessed as inhibition of seed respiration after 5 to 72 hr by Clark's electrode method; type: functional, organism-based; how it was run: as §2
Lolium multiflorum [24] = assay: Herbicidal activity against Lolium multiflorum (Italian ryegrass) assessed as inhibition of seed respiration at 10 to 50 uM by Clark's electrode method; type: functional, organism-based; settings: TDE = time-dependent effect; how it was run: as §2
Lolium multiflorum [25] = assay: Herbicidal activity against Lolium multiflorum (Italian ryegrass) assessed as inhibition of seed germination at 50 uM after 5 days; type: functional; settings: 120 h
How it was run: (§3)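 Seeds were placed on filter paper in Petri dishes (20 seeds for T. vulgare) and wetted with deionized water or test solution. Compound was given in MeOH at under 1%, and controls held matching MeOH. Three replicate experiments were run. Germination was scored as 1 mm root extrusion, and root and shoot length were measured on all germinated seeds. Student's t-test was used, and IC50 values came from probit analysis.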

Physalis ixocarpa [26] = assay: Herbicidal activity against Physalis ixocarpa assessed as inhibition of seed respiration after 5 to 72 hr by Clark's electrode method; type: functional, organism-based; how it was run: as §2
Lolium multiflorum [27] = assay: Herbicidal activity against Lolium multiflorum (Italian ryegrass) assessed as inhibition of seed respiration after 72 hr by Clark's electrode method; type: functional, organism-based
How it was run: (§4)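 Seeds were imbibed in 10 mL water in Petri dishes with compound at 10–50 μM, as in the germination set-up. O2 uptake was measured after 5, 24, 48 and 72 h with an oxygen electrode, where O2-reduction current was converted to voltage. Consumption rate was calculated, with replicates as mean ± S.E. IC50 came from probit analysis.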

Physalis ixocarpa [28] = assay: Herbicidal activity against Physalis ixocarpa assessed as inhibition of seed germination after 5 days; settings: 120 h
Triticum aestivum [29] = assay: Herbicidal activity against Triticum vulgare var. Salamanca (wheat) assessed as inhibition of seed respiration after 72 hr by Clark's electrode method; type: functional, organism-based; how it was run: as §4
Lolium multiflorum [30] = assay: Herbicidal activity against Lolium multiflorum (Italian ryegrass) assessed as inhibition of seed germination after 5 days; settings: 120 h
Physalis ixocarpa [31] = assay: Herbicidal activity against Physalis ixocarpa assessed as inhibition of shoot elongation after 5 days; settings: 120 h
Spinacia oleracea [32] = assay: Inhibition of light reaction of photosynthesis in Spinacia oleracea (spinach) chloroplast; type: functional
Physalis ixocarpa [33] = assay: Herbicidal activity against Physalis ixocarpa assessed as inhibition of seed respiration after 72 hr by Clark's electrode method; type: functional, organism-based; how it was run: as §4
Physalis ixocarpa [34] = assay: Herbicidal activity against Physalis ixocarpa assessed as inhibition of seed germination at 50 uM after 5 days; type: functional; settings: 120 h; how it was run: as §3
Triticum aestivum [35] = assay: Herbicidal activity against Triticum vulgare var. Salamanca (wheat) assessed as inhibition of shoot elongation after 4 days; settings: 96 h
Triticum aestivum [36] = assay: Herbicidal activity against Triticum vulgare var. Salamanca (wheat) assessed as inhibition of root elongation after 4 days; settings: 96 h
Triticum aestivum [37] = assay: Herbicidal activity against Triticum vulgare var. Salamanca (wheat) assessed as inhibition of seed respiration at 10 to 50 uM by Clark's electrode method; type: functional, organism-based; settings: TDE = time-dependent effect; how it was run: as §2
Trifolium alexandrinum [38] = assay: Herbicidal activity against Trifolium alexandrinum assessed as inhibition of seed respiration after 72 hr by Clark's electrode method; type: functional, organism-based; how it was run: as §4
Trifolium alexandrinum [39] = assay: Herbicidal activity against Trifolium alexandrinum assessed as inhibition of shoot elongation after 5 days; settings: 120 h
Trifolium alexandrinum [40] = assay: Herbicidal activity against Trifolium alexandrinum assessed as inhibition of seed germination after 5 days; settings: 120 h
Spinacia oleracea [41] = assay: Inhibition of hill reaction in Spinacia oleracea (spinach) chloroplast; type: functional

Q: With C[n+]1ccc(-c2cc[n+](C)cc2)cc1.[Cl-].[Cl-] [PARAQUAT DICHLORIDE] as the compound, how does the Activity (Lolium multiflorum [1]) read?
A: Its Activity is 32%.

Q: What about the Activity (Lolium multiflorum [2]) of the same compound?
A: The Activity was 97%.

Q: And the Activity (Triticum aestivum [3])?
A: The Activity was 67%.

Q: What about the Activity (Triticum aestivum [4]) of the same compound?
A: Its Activity is 67%.

Q: What about the Activity (Physalis ixocarpa [5]) of the same compound?
A: The Activity was 100%.

Q: What about the Activity (Lolium multiflorum [6]) of the same compound?
A: The Activity was 54%.

Q: And the Activity (Physalis ixocarpa [7])?
A: Its Activity is 84%.

Q: And the Activity (Triticum aestivum [8])?
A: The Activity was 83%.

Q: What about the Activity (Trifolium alexandrinum [9]) of the same compound?
A: The Activity was 57%.

Q: And the Activity (Trifolium alexandrinum [10])?
A: Its Activity is 67%.

Q: What about the Activity (Physalis ixocarpa [11]) of the same compound?
A: The Activity was 96%.

Q: And the Activity (Trifolium alexandrinum [12])?
A: The Activity was 59%.

Q: For CC(C)(O)[C@H]1CC[C@](C)([C@@H](O)CC[C@](C)(O)[C@H]2CC[C@H]3O[C@@H]([C@]4(C)CC[C@@H](Br)C(C)(C)O4)CC[C@]3(C)O2)O1 [THYRSIFEROL], which IC50 [13] is on record?
A: Its IC50 is 3 µM.

Q: Which results are given for CCCCC[C@H]1CCCCCCCCCC(=O)O[C@H]2[C@H](O)[C@@H](CO)O[C@@H](O[C@H]3[C@H](O1)O[C@H](C)[C@H](O)[C@@H]3O)[C@@H]2O[C@@H]1O[C@@H](C)[C@H](OC(=O)[C@@H](C)CC)[C@@H](O[C@@H]2O[C@@H](C)[C@H](O)[C@@H](O)[C@H]2O)[C@H]1OC(=O)[C@@H](C)CC [TRICOLORIN A]?
A: IC50 (Lolium multiflorum [14]): 15.3 µM; IC50 (Lolium multiflorum [15]): 12.3 µM; inhibition (Physalis ixocarpa [16]): tde; inhibition (Triticum aestivum [17]): Dose-dependent effect; inhibition (Trifolium alexandrinum [18]): Dose-dependent effect; IC50 (Triticum aestivum [19]): 25.7 µM; inhibition (Trifolium alexandrinum [20]): tde; IC50 (Physalis ixocarpa [21]): 13.8 µM; IC50 (Trifolium alexandrinum [22]): 18 µM; inhibition (Lolium multiflorum [23]): Dose-dependent effect; Activity (Lolium multiflorum [1]): 38%; inhibition (Lolium multiflorum [24]): tde; inhibition at 50 µM (Lolium multiflorum [25]): 100%; inhibition (Physalis ixocarpa [26]): Dose-dependent effect; Activity (Lolium multiflorum [2]): 91%; IC50 (Lolium multiflorum [27]): 8 µM; IC50 (Physalis ixocarpa [28]): 13.8 µM; Activity (Triticum aestivum [3]): 78%; IC50 (Triticum aestivum [29]): 25.7 µM; IC50 (Lolium multiflorum [30]): 16.1 µM; Activity (Triticum aestivum [4]): 67%; IC50 (Physalis ixocarpa [31]): 12.7 µM; UC50 (Spinacia oleracea [32]): 0.33 µM; Activity (Physalis ixocarpa [5]): 84%; Activity (Lolium multiflorum [6]): 53%; Activity (Physalis ixocarpa [7]): 78%; Activity (Triticum aestivum [8]): 82%; IC50 (Physalis ixocarpa [33]): 11.7 µM; Activity (Trifolium alexandrinum [9]): 63%; inhibition at 50 µM (Physalis ixocarpa [34]): 100%; IC50 (Triticum aestivum [35]): 8.5 µM; IC50 (Triticum aestivum [36]): 24.1 µM; Activity (Trifolium alexandrinum [10]): 87%; inhibition (Triticum aestivum [37]): tde; IC50 (Trifolium alexandrinum [38]): 22.6 µM; IC50 (Trifolium alexandrinum [39]): 12.7 µM; IC50 (Trifolium alexandrinum [40]): 16 µM; Activity (Physalis ixocarpa [11]): 104%; IC50 (Spinacia oleracea [41]): 5 µM; Activity (Trifolium alexandrinum [12]): 83%
